Assay results as given in ChEMBL document CHEMBL4130442, “Design, synthesis and structure-activity relationship studies of a focused library of pyrimidine moiety with anti-proliferative and anti-metastasis activities in triple negative breast cancer” (Eur J Med Chem, 2017).

Experiments:
[1] = test system: MDA-MB-231; test: Antiproliferative activity against human MDA-MB-231 cells incubated for 48 hrs by MTT assay; type: functional, cell-based; settings: MDA-MB-231, 48 h
In short: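 MDA-MB-231 cells grown in DMEM with 10% FBS under 5% CO2 were seeded at 5×10^4 cells/ml. After 24 h, a concentration series was added for 24, 48 or 72 h and viability was read by MTT. IC50 is mean ± SD of triplicates.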

[2] = test system: MDA-MB-231; test: Induction of autophagy in human MDA-MB-231 cells assessed as change in LC3-2 protein level at 2.5 uM incubated for 24 hrs by Western blot method relative to untreated control; type: functional
In short: (§1)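 MDA-MB-231 cells (ATCC; DMEM, 10% FBS, 5% CO2) were treated 24 h over a concentration series. Adherent and floating cells were pooled and lysed 1 h at 4 °C (50 mM Hepes pH 7.4, 1% Triton X-100, phosphatase/protease inhibitors). Equal protein was run on 10-15% SDS-PAGE, transferred to PVDF, probed for Beclin-1, p62 and LC3 with HRP/ECL detection, and normalised to β-actin.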

[3] = test system: MDA-MB-231; test: Induction of autophagy in human MDA-MB-231 cells assessed as change in LC3-2 protein level at 10 uM incubated for 24 hrs by Western blot method relative to untreated control; type: functional; in short: as §1
[4] = test system: MDA-MB-231; test: Induction of apoptosis in human MDA-MB-231 cells assessed as change in cleaved caspase-3 protein level at 5 uM incubated for 24 hrs by Western blot method relative to untreated control; type: functional
In short: (§2)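 MDA-MB-231 cells were exposed for 24 h. Adherent and floating cells were pooled and lysed for 1 h at 4 °C in 50 mM Hepes pH 7.4 with 1% Triton X-100, orthovanadate, NaF, EDTA, PMSF, aprotinin and leupeptin. After 12,000 rpm clearing, equal protein was run on 10-15% SDS-PAGE and blotted to PVDF. Detection used HRP-ECL, with β-actin as loading control and densitometric quantification.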

[5] = molecular target: T1, Platelet-derived growth factor receptor beta (Homo sapiens, UniProt P09619); test: Inhibition of PDGFRbeta in human MDA-MB-231 cells assessed as PDGFRbeta Tyr740 phosphorylation level at 10 uM incubated for 24 hrs by Western blot relative to untreated control; type: cell-based
T1 sequence (P09619 whole entry): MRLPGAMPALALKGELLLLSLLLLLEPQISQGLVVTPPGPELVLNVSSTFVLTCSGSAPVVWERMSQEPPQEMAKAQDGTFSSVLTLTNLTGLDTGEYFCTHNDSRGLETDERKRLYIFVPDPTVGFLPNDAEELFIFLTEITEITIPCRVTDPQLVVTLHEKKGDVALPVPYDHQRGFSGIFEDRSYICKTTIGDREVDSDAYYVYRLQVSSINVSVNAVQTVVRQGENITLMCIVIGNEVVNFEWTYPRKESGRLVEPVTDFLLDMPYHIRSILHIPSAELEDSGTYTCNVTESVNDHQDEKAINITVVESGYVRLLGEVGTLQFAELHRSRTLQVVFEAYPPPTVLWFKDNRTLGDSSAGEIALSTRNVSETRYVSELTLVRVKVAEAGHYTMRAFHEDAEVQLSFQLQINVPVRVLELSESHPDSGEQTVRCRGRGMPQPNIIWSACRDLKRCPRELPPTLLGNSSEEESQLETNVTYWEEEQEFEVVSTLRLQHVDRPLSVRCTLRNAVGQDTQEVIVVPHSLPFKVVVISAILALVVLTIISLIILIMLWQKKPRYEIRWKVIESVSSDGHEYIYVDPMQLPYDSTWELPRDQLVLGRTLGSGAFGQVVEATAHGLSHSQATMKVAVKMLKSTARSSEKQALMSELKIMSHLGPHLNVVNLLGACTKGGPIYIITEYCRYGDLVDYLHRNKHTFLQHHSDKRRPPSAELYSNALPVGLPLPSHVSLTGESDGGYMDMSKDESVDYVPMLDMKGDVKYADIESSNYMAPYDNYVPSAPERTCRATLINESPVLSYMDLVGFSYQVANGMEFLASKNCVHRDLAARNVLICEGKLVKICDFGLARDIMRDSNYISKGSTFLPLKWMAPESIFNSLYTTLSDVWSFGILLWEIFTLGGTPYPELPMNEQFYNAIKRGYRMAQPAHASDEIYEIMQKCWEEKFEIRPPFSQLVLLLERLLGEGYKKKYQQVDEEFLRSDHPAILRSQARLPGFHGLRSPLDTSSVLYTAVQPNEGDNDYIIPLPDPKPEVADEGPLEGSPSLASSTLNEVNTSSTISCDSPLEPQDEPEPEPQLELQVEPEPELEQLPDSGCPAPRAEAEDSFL
In short: (§3)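 Cells were treated 24 h at several concentrations. Pooled adherent and floating cells were lysed in Hepes 50 mM pH 7.4 / 1% Triton X-100 buffer with vanadate, NaF, EDTA, PMSF, aprotinin and leupeptin. Equal protein was run on 10-15% SDS-PAGE and blotted to PVDF. PDGFR-β-AKT-ULK1 pathway phospho-proteins were probed and detected by ECL, with β-actin as loading control.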

[6] = molecular target: T1, Platelet-derived growth factor receptor beta; test: Inhibition of PDGFRbeta in human MDA-MB-231 cells assessed as Akt Thr305 phosphorylation level at 5 uM incubated for 24 hrs by Western blot relative to untreated control; type: cell-based; in short: as §3
[7] = molecular target: T1, Platelet-derived growth factor receptor beta; test: Inhibition of PDGFRbeta in human MDA-MB-231 cells assessed as mTOR Ser2448 phosphorylation level at 5 uM incubated for 24 hrs by Western blot relative to untreated control; type: cell-based; in short: as §3
[8] = molecular target: T1, Platelet-derived growth factor receptor beta; test: Inhibition of PDGFRbeta in human MDA-MB-231 cells assessed as ULK Ser317 phosphorylation level at 5 uM incubated for 24 hrs by Western blot relative to untreated control; type: cell-based; in short: as §3
[9] = test system: MDA-MB-231; test: Effect on total mTOR protein level in human MDA-MB-231 cells at 10 uM incubated for 24 hrs by Western blot relative to untreated control; type: ADME, cell-based; settings: mda-mb-231, 24 h; in short: as §2
[10] = test system: MDA-MB-231; test: Effect on total ULK1 protein level in human MDA-MB-231 cells at 10 uM incubated for 24 hrs by Western blot relative to untreated control; type: ADME, cell-based; settings: mda-mb-231, 24 h; in short: as §2
[11] = test system: MDA-MB-231; test: Effect on total Akt protein level in human MDA-MB-231 cells at 2.5 uM incubated for 24 hrs in presence of PDGFRbeta siRNA by Western blot relative to untreated control; type: ADME, cell-based; settings: mda-mb-231, 24 h; in short: as §2
[12] = test system: MDA-MB-231; test: Induction of autophagy in human MDA-MB-231 cells assessed as change in Beclin-1 protein level at 2.5 uM incubated for 24 hrs in presence of control siRNA by Western blot method relative to untreated control; type: functional; in short: as §2
[13] = molecular target: T1, Platelet-derived growth factor receptor beta; test: Inhibition of PDGFRbeta in human MDA-MB-231 cells assessed as Akt Thr305 phosphorylation level at 2.5 uM incubated for 24 hrs in absence of PDGFRbeta siRNA by Western blot relative to untreated control; type: cell-based
In short: (§4)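 Cells were transfected with control or PDGFR-β siRNA, then treated with 2.5 μM compound for 24 h. PDGFR-β-AKT-ULK1 pathway phospho-proteins were assessed by western blot: lysis in Hepes pH 7.4 / Triton buffer, 10-15% SDS-PAGE, PVDF, ECL detection, β-actin as loading control.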

[14] = molecular target: T1, Platelet-derived growth factor receptor beta; test: Inhibition of PDGFRbeta in human MDA-MB-231 cells assessed as mTOR Ser2448 phosphorylation level at 2.5 uM incubated for 24 hrs in absence of PDGFRbeta siRNA by Western blot relative to untreated control; type: cell-based; in short: as §4
[15] = molecular target: T1, Platelet-derived growth factor receptor beta; test: Inhibition of PDGFRbeta in human MDA-MB-231 cells assessed as mTOR Ser2448 phosphorylation level at 2.5 uM incubated for 24 hrs in presence of PDGFRbeta siRNA by Western blot relative to untreated control; type: cell-based; in short: as §4
[16] = molecular target: T1, Platelet-derived growth factor receptor beta; test: Inhibition of PDGFRbeta in human MDA-MB-231 cells assessed as ULK Ser555 phosphorylation level at 2.5 uM incubated for 24 hrs in presence of control siRNA by Western blot relative to untreated control; type: cell-based; in short: as §4
[17] = test system: MDA-MB-231; test: Effect on total MEK1/2 protein level in human MDA-MB-231 cells at 5 uM incubated for 24 hrs in presence of PDGFRbeta siRNA by Western blot relative to untreated control; type: cell-based; settings: mda-mb-231, 24 h
[18] = test system: MDA-MB-231; test: Effect on total ERK1/2 protein level in human MDA-MB-231 cells at 10 uM incubated for 24 hrs in presence of PDGFRbeta siRNA by Western blot relative to untreated control; type: cell-based; settings: mda-mb-231, 24 h
[19] = molecular target: T1, Platelet-derived growth factor receptor beta; test: Inhibition of PDGFRbeta in human MDA-MB-231 cells assessed as C-Raf Ser259 phosphorylation level at 2.5 uM incubated for 24 hrs in presence of PDGFRbeta siRNA by Western blot relative to untreated control; type: cell-based
[20] = molecular target: T1, Platelet-derived growth factor receptor beta; test: Inhibition of PDGFRbeta in human MDA-MB-231 cells assessed as C-Raf Ser338 phosphorylation level at 2.5 uM incubated for 24 hrs in presence of PDGFRbeta siRNA by Western blot relative to untreated control; type: cell-based
[21] = molecular target: Dual specificity mitogen-activated protein kinase kinase; MEK1/2 (Homo sapiens) (UniProt P36507+Q02750); test: Inhibition of MEK1/2 in human MDA-MB-231 cells assessed as MEK1/2 Ser217/221 phosphorylation level at 10 uM incubated for 24 hrs in presence of PDGFRbeta siRNA by Western blot relative to untreated control; type: cell-based
Dual specificity mitogen-activated protein kinase kinase; MEK1/2 (Homo sapiens), sequence (P36507 whole entry, looked up): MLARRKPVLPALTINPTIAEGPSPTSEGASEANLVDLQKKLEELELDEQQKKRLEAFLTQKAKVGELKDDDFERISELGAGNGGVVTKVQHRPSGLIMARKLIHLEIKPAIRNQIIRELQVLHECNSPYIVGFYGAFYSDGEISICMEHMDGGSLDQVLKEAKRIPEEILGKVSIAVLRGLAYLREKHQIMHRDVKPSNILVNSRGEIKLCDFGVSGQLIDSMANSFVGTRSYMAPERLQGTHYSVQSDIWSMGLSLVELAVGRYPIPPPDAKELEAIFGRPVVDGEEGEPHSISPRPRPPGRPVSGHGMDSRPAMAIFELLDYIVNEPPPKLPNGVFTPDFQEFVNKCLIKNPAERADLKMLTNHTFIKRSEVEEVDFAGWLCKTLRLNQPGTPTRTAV
Dual specificity mitogen-activated protein kinase kinase; MEK1/2 (Homo sapiens), sequence (Q02750 whole entry, looked up): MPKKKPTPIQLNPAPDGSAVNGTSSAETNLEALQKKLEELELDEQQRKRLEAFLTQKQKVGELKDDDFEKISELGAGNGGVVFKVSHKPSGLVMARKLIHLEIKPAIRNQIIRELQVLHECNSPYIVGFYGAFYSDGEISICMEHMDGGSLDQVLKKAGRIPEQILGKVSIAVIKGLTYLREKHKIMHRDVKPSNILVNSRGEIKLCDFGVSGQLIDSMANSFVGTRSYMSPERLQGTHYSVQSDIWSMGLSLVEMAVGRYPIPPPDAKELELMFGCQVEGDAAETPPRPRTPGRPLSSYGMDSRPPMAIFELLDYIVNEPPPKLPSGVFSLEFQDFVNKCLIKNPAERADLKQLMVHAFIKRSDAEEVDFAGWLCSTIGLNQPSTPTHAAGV

[22] = molecular target: Mitogen-activated protein kinase; ERK1/ERK2 (Homo sapiens) (UniProt P27361+P28482); test: Inhibition of ERK1/2 in human MDA-MB-231 cells assessed as ERK1/2 Thr202/Tyr204 phosphorylation level at 10 uM incubated for 24 hrs in presence of PDGFRbeta siRNA by Western blot relative to untreated control; type: cell-based
Mitogen-activated protein kinase; ERK1/ERK2 (Homo sapiens), sequence (P27361 whole entry, looked up): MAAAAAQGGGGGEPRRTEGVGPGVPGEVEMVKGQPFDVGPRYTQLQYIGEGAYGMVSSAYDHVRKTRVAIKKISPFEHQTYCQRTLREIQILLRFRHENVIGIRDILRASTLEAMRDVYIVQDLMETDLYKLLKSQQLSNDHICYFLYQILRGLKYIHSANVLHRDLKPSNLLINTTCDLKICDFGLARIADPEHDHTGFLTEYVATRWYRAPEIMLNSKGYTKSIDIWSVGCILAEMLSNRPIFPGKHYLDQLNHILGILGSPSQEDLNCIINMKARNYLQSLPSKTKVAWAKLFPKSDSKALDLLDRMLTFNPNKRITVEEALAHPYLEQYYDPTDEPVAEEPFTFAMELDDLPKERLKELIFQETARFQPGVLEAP
Mitogen-activated protein kinase; ERK1/ERK2 (Homo sapiens), sequence (P28482 whole entry, looked up): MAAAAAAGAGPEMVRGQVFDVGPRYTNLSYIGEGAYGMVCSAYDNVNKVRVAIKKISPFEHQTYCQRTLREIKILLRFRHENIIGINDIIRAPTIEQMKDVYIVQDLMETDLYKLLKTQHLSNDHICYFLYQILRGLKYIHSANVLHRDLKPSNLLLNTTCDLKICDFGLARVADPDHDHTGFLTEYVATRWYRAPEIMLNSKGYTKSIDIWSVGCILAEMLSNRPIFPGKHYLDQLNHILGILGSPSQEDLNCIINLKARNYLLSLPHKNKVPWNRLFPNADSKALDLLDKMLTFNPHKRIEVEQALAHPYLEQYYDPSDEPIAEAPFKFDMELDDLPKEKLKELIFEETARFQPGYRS

How did the IC50 [1] turn out when `COc1cccc(Nc2cc(N3CCN(C(=O)Nc4ccc(C(F)(F)F)cc4)CC3)ncn2)c1` was run?
The IC50 was 0.68 µM.

And the “fold change (FC)” value [2]?
The value was 2.5.

And the “fold change (FC)” value [3]?
The value was 2.7.

And the “fold change (FC)” value [4]?
The value was 0.88.

What about the fold change (FC) [5] of the same molecule?
Its fold change (FC) is 0.61.

What about the fold change (FC) [6] of the same molecule?
Its fold change (FC) is 0.75.

And the fold change (FC) [7]?
The fold change (FC) was 0.23.

What about the fold change (FC) [8] of the same molecule?
The fold change (FC) was 2.1.

What about the “fold change (FC)” value [9] of the same molecule?
The value was 0.45.

What about the “fold change (FC)” value [10] of the same molecule?
Its value is 0.99.

And the “fold change (FC)” value [11]?
Its value is 0.63.

And the “fold change (FC)” value [12]?
The value was 3.54.

What about the fold change (FC) [13] of the same molecule?
Its fold change (FC) is 0.05.

What about the fold change (FC) [14] of the same molecule?
Its fold change (FC) is 0.21.

And the fold change (FC) [15]?
The fold change (FC) was 0.16.

What about the fold change (FC) [16] of the same molecule?
The fold change (FC) was 3.21.

And the “fold change (FC)” value [17]?
Its value is 1.08.

And the “fold change (FC)” value [18]?
The value was 1.53.

What about the fold change (FC) [19] of the same molecule?
The fold change (FC) was 0.95.

And the fold change (FC) [20]?
The fold change (FC) was 0.85.

What about the fold change (FC) [21] of the same molecule?
Its fold change (FC) is 1.01.

And the fold change (FC) [22]?
Its fold change (FC) is 2.38.
